We go through 18 compounds from ChEMBL document CHEMBL1135464, “3-Aryl-2-quinolone derivatives: synthesis and characterization of in vitro and in vivo antitumor effects with emphasis on a new therapeutical target connected with cell migration” (J Med Chem, 2002).

Where only a bound is given, the exact number is not on record here.

Data set [1] in a line: Evaluated in vivo for maximum tolerated dose and found to be nontoxic. In kind it is ADME, organism-based.
The next data set concerns A 172. Description: Cytotoxicity against A-172 glioblastomas using MTT colorimetric assay. Format: functional, cell-based. Conditions: Homo sapiens. The method, boiled down:
(§1)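 Human tumour lines from ATCC were grown at 37 °C in sealed dishes in MEM with 5% FCS. Cells were seeded at 40000 cells/mL in 96-well plates and left 24 h to plate. Each drug was then tested at six concentrations from 10^-5 to 10^-9 M. Growth was read by colorimetric MTT assay.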
In general terms: Tetrazolium assays rely on reduction of a dye to a coloured formazan, in cell work by metabolically active cells.

Another data set deals with T-24. Kind of data set: Cytotoxicity against T24 bladder cell lines using MTT colorimetric assay. In kind it is functional, cell-based. To be noted: Homo sapiens. Summed up:
as §1

The subject of another data set is PC-3. Kind of data set: Cytotoxicity against prostate cell line PC-3 using MTT colorimetric assay. Format: functional, cell-based. To be noted: Homo sapiens. Summed up:
as §1

In a further data set the test system is U-87 MG. Kind of data set: Cytotoxicity against U-87 MG glioblastomas using MTT colorimetric assay. Conditions: Homo sapiens. Format: functional, cell-based, U-87MG ATCC. Summed up:
as §1

In a further data set the test system is A549. Kind of data set: Cytotoxicity against A549 nonsmall lung cell line using MTT colorimetric assay. Conditions: Homo sapiens. In kind it is functional, cell-based. Summed up:
as §1

The next data set concerns LoVo. Description: Cytotoxicity measured on LoVo colon cell line using MTT colorimetric assay. In kind it is functional, cell-based. To be noted: Homo sapiens. Summed up: as §1
Another data set deals with J82. Kind of data set: Cytotoxicity against J82 bladder cell lines using MTT colorimetric assay. Format: functional, cell-based. Conditions: Homo sapiens. Summed up:
as §1

The next data set relates to U373 MG. Kind of data set: Cytotoxicity against U-373 MG glioblastomas using MTT colorimetric assay. In kind it is functional, cell-based, U-373MG ATCC. To be noted: Homo sapiens. The method, boiled down: as §1
The subject of the next data set is T47D. Description: Cytotoxicity against Breast cancer cell line T-47D using MTT colorimetric assay. Format: functional, cell-based. Conditions: Homo sapiens. The method, boiled down:
as §1

Another data set deals with A-427. Description: Cytotoxicity against A-427 nonsmall lung cell line using MTT colorimetric assay. Format: functional, cell-based. Conditions: Homo sapiens. Summed up:
as §1

The subject of the next data set is HCT-15. Kind of data set: Cytotoxicity against HCT-15 colon cell line using MTT colorimetric assay. Conditions: Homo sapiens. In kind it is functional, cell-based. Summed up: as §1
A further data set has as its system MCF7. Description: Cytotoxicity against Breast cancer cell line MCF-7 using MTT colorimetric assay. In kind it is functional, cell-based. To be noted: Homo sapiens. Summed up:
as §1

A word on the MTD: it is the highest dose tested that stayed within the study's limit of toxicity. The low end stands for a narrow tolerated range, the high end for a wide tolerated range. In general, IC50 refers to the concentration needed to halve the response being measured. Lower therefore signals higher potency. The compound `COc1ccc(-c2cc3c(OC)cc(OC)cc3n(CC(=O)OCc3ccccc3)c2=O)cc1` displayed a maximum tolerated dose (MTD) in [1] of 160 mg/kg. The IC50 with A 172, in the data set with T-24, with PC-3, with U-87 MG, in the data set on A549 and with LoVo was greater than 10 µM throughout. Also, the half-inhibitory concentration (IC50) in the data set with J82, in the data set with U373 MG, with T47D, with A-427, in the data set on HCT-15 and with MCF7 was greater than 10 µM each time.
In data set [1], `COc1ccc(-c2cc3c(OC)cc(OC)cc3n(C)c2=S)cc1` displayed an MTD of 160 mg/kg. The IC50 in the data set on A 172, with T-24, in the data set with PC-3, in the data set with U-87 MG, in the data set on A549 and in the data set on LoVo was greater than 10 µM throughout. For the same compound, the 50% inhibitory concentration (IC50) with J82, in the data set on U373 MG, in the data set with T47D, in the data set with A-427, with HCT-15 and with MCF7 was greater than 10 µM in each case.
`COc1cc(OC)c2cc(-c3ccccc3)c(O)nc2c1` came in with an MTD in [1] of 160 mg/kg. For the same compound, the IC50 in the data set on A 172, in the data set on T-24, in the data set on PC-3, in the data set with U-87 MG, in the data set on A549 and with LoVo was greater than 10 µM throughout. In addition, the IC50 with J82, with U373 MG, in the data set with T47D, in the data set with A-427, in the data set with HCT-15 and in the data set on MCF7 was greater than 10 µM throughout.
As to `COc1cc(OC)c2cc(-c3ccc(O)cc3)c(O)nc2c1`, the MTD in data set [1] came to 160 mg/kg. Moreover, the IC50 with A 172, in the data set with T-24, in the data set on PC-3, in the data set on U-87 MG, with A549 and in the data set on LoVo was greater than 10 µM in each case. Also, the IC50 with J82, in the data set with U373 MG, in the data set with T47D, with A-427, with HCT-15 and in the data set on MCF7 was greater than 10 µM throughout.
For `COc1ccc(-c2cc3c(OC)cc(OC)cc3n(CCCC#N)c2=O)cc1`, in [1], the MTD was found to be 160 mg/kg. Moreover, the IC50 in the data set with A 172, with T-24, with PC-3, in the data set with U-87 MG, with A549 and in the data set with LoVo was greater than 10 µM each time. The 50% inhibitory concentration (IC50) with J82, in the data set on U373 MG, in the data set on T47D, in the data set on A-427, in the data set with HCT-15 and in the data set with MCF7 was greater than 10 µM in each case.
Compound `COc1cc(OC)c2cc(-c3ccc(OC(C)=O)cc3)c(=O)n(C)c2c1` showed an MTD in data set [1] of 160 mg/kg. The IC50 in the data set with A 172, in the data set with T-24, with PC-3, in the data set on U-87 MG, with A549 and in the data set on LoVo was greater than 10 µM throughout. In addition, the IC50 in the data set on J82, with U373 MG, with T47D, in the data set with A-427, in the data set with HCT-15 and with MCF7 was greater than 10 µM throughout.
`COc1ccc(-c2cc3c(OC)cc(OC)cc3n(CCC#N)c2=O)cc1`: the maximum tolerated dose (MTD) in data set [1] came to 160 mg/kg. The half-inhibitory concentration (IC50) in the data set with A 172, in the data set on T-24, with PC-3, with U-87 MG, in the data set with A549 and with LoVo was greater than 10 µM in each case. Moreover, the 50% inhibitory concentration (IC50) with J82, in the data set on U373 MG, in the data set with T47D, in the data set on A-427, in the data set with HCT-15 and with MCF7 was greater than 10 µM in each case.
For the compound `CCOC(=O)Cn1c(=O)c(-c2ccc(OC)cc2)cc2c(OC)cc(OC)cc21`, the maximum tolerated dose (MTD) in data set [1] was 160 mg/kg. For the same compound, the IC50 in the data set on A 172, with T-24, in the data set on PC-3, in the data set with U-87 MG, in the data set with A549 and in the data set with LoVo was greater than 10 µM each time. The IC50 with J82, in the data set on U373 MG, in the data set on T47D, with A-427, in the data set on HCT-15 and with MCF7 was greater than 10 µM each time.
Take `COc1ccc(-c2cc3c(OC)cc(OC)cc3n(C)c2=O)cc1`: in data set [1], the MTD is 160 mg/kg. Further, the IC50 in the data set on T-24, in the data set with PC-3, with U-87 MG, in the data set on A549, in the data set on LoVo and in the data set on J82 was greater than 10 µM in each case. Moreover, the IC50 in the data set with U373 MG, with T47D, in the data set with A-427, in the data set on HCT-15 and in the data set on MCF7 was greater than 10 µM each time.
Turning to `COc1ccc(-c2cc3c(OC)cc(OC)cc3n(C)/c2=N\Nc2ccccc2)cc1`, in data set [1], the MTD worked out at 160 mg/kg. The 50% inhibitory concentration (IC50) with A 172, with T-24, in the data set on PC-3, in the data set with U-87 MG, in the data set with A549 and with LoVo was greater than 10 µM throughout. Besides, the IC50 with J82, in the data set on U373 MG, with T47D, in the data set on A-427, in the data set on HCT-15 and in the data set with MCF7 was greater than 10 µM each time.
In data set [1], `COc1ccc(-c2cc3c(OC)cc(OC)cc3n(CCN(C)C)c2=O)cc1` displayed a maximal tolerated dose (MTD) of 160 mg/kg. Further, the IC50 with A 172, with T-24, with PC-3, in the data set on U-87 MG, in the data set on A549 and with LoVo was greater than 10 µM each time. Also, the 50% inhibitory concentration (IC50) with J82, in the data set on U373 MG, with T47D, with A-427, in the data set with HCT-15 and with MCF7 was greater than 10 µM in each case.
In [1], `COc1ccc(-c2cc3cccc(OC)c3nc2O)cc1` displayed an MTD of 160 mg/kg. The IC50 with A 172, in the data set with T-24, with PC-3, with U-87 MG, in the data set on A549 and in the data set on LoVo was greater than 10 µM each time. The 50% inhibitory concentration (IC50) in the data set on J82, in the data set on U373 MG, in the data set with T47D, with A-427, in the data set on HCT-15 and in the data set on MCF7 was greater than 10 µM each time.
With `COc1ccc(-c2cc3c(OC)cc(OC)c4c3n(c2=O)CCC4=O)cc1`, in data set [1], the maximum tolerated dose (MTD) was determined as 160 mg/kg. In addition, the IC50 in the data set on A 172, in the data set on T-24, in the data set on PC-3, in the data set on U-87 MG, in the data set with A549 and in the data set with LoVo was greater than 10 µM in each case. Moreover, the IC50 in the data set with J82, in the data set on U373 MG, in the data set with T47D, in the data set on A-427, with HCT-15 and in the data set on MCF7 was greater than 10 µM each time.
On to `CC(=O)Oc1ccc(-c2cc3c(OC(C)=O)cc(OC(C)=O)cc3n(C)c2=O)cc1`, for which the maximum tolerated dose (MTD) in data set [1] came to 160 mg/kg. For the same compound, the IC50 with A 172, with T-24, in the data set on PC-3, with U-87 MG, in the data set on A549 and in the data set with LoVo was greater than 10 µM throughout. Besides, the 50% inhibitory concentration (IC50) in the data set on J82, in the data set with U373 MG, with T47D, with A-427, in the data set on HCT-15 and in the data set with MCF7 was greater than 10 µM each time.
Regarding `COc1cc(OC)c2cc(-c3ccc(OCc4ccccc4)cc3)c(O)nc2c1`, in [1], the MTD is 160 mg/kg. Further, the IC50 with A 172, in the data set with T-24, with PC-3, in the data set on U-87 MG, in the data set on A549 and in the data set on LoVo was greater than 10 µM in each case. Further, the 50% inhibitory concentration (IC50) with J82, in the data set on U373 MG, in the data set with T47D, with A-427, in the data set with HCT-15 and in the data set on MCF7 was greater than 10 µM throughout.
Take `COc1ccc(-c2cc3c(OC)cc(OC)cc3n(CC(=O)O)c2=O)cc1`: the maximal tolerated dose (MTD) in data set [1] stood at 160 mg/kg. The IC50 with A 172, with T-24, in the data set on PC-3, in the data set with U-87 MG, in the data set with A549 and in the data set with LoVo was greater than 10 µM in each case. Moreover, the IC50 in the data set with J82, in the data set with U373 MG, with T47D, in the data set on A-427, in the data set with HCT-15 and in the data set with MCF7 was greater than 10 µM in each case.
As for `COc1cc(OC)c2cc(-c3ccc(O)cc3)c(=O)n(C)c2c1`, the MTD in data set [1] was 160 mg/kg. In addition, the IC50 in the data set with A 172, with T-24, with PC-3, with U-87 MG, with A549 and in the data set with LoVo was greater than 10 µM in each case. The concentration for half-maximal inhibition (IC50) in the data set on J82, in the data set with U373 MG, in the data set on T47D, in the data set with A-427, with HCT-15 and in the data set with MCF7 was greater than 10 µM throughout.
Turning to `COc1ccc(-c2cc3c(OC)cc(OC)cc3nc2O)cc1`, in data set [1], the MTD worked out at 160 mg/kg.
